Experimental data taken from ChEMBL document CHEMBL5247578, “Effective synthesis of benzimidazoles-imidazo[1,2-a]pyrazine conjugates: A comparative study of mono-and bis-benzimidazoles for antitumor activity” (Eur J Med Chem, 2019).

Assays:
HCT-15 = assay: Antiproliferative activity against human HCT-15 cells assessed as cell growth inhibition at 10 uM incubated for 48 hrs by sulforhodamine B assay relative to control; assay type: functional
How it was run: (§1)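 NCI-60 one-dose prescreen at 10^-5 M. Cells grown in RPMI 1640 with 5% FBS and 2 mM glutamine, preincubated 24 h, then exposed 48 h at 37 °C. Adherent lines TCA-fixed, SRB-stained, A515 read. Growth percent relative to time-zero and control; negative values mean cell kill.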

A549 = assay: Antiproliferative activity against human A549 cells assessed as cell growth inhibition at 10 uM incubated for 48 hrs by sulforhodamine B assay relative to control; assay type: functional
How it was run: (§2)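 Single-dose NCI-60 prescreen at 10^-5 M. Cells in RPMI 1640 with 5% FBS and 2 mM L-glutamine, seeded 5,000–40,000 cells/well with 24 h preincubation, then drug exposure for 48 h at 37 °C under 5% CO2. Growth read by SRB staining of TCA-fixed cells at 515 nm against time-zero and untreated controls. Negative growth values denote cell kill.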

TK-10 = assay: Antiproliferative activity against human TK-10 cells assessed as cell growth inhibition at 10 uM incubated for 48 hrs by sulforhodamine B assay relative to control; assay type: functional
How it was run: (§3)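 NCI-60 single-dose screen at 10^-5 M. Cells grown in RPMI 1640 with 5% FBS and 2 mM L-glutamine, plated at 5,000–40,000 cells/well, and preincubated 24 h. Drug (DMSO stock) added and incubated 48 h at 37 °C, 5% CO2. Adherent cells fixed with cold TCA, stained with 0.4% SRB in 1% acetic acid, dye solubilized in 10 mM trizma base, A515 read. Percent growth taken against time-zero and untreated control.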

SK-MEL-2 = assay: Antiproliferative activity against human SK-MEL-2 cells assessed as cell growth inhibition at 10 uM incubated for 48 hrs by sulforhodamine B assay relative to control; assay type: functional; how it was run: as §3
HT-29 = assay: Antiproliferative activity against human HT-29 cells assessed as cell growth inhibition at 10 uM incubated for 48 hrs by sulforhodamine B assay relative to control; assay type: functional; how it was run: as §3
HOP-92 = assay: Antiproliferative activity against human HOP-92 cells assessed as cell growth inhibition at 10 uM incubated for 48 hrs by sulforhodamine B assay relative to control; assay type: functional; how it was run: as §1
ACHN = assay: Antiproliferative activity against human ACHN cells assessed as cell growth inhibition at 10 uM incubated for 48 hrs by sulforhodamine B assay relative to control; assay type: functional; how it was run: as §2
Hs-578T = assay: Antiproliferative activity against human Hs-578T cells assessed as cell growth inhibition at 10 uM incubated for 48 hrs by sulforhodamine B assay relative to control; assay type: functional; how it was run: as §3
IGROV-1 = assay: Antiproliferative activity against human IGROV-1 cells assessed as cell growth inhibition at 10 uM incubated for 48 hrs by sulforhodamine B assay relative to control; assay type: functional; how it was run: as §3
UO-31 = assay: Antiproliferative activity against human UO-31 cells assessed as cell growth inhibition at 10 uM incubated for 48 hrs by sulforhodamine B assay relative to control; assay type: functional; how it was run: as §3
KM12 = assay: Antiproliferative activity against human KM12 cells assessed as cell growth inhibition at 10 uM incubated for 48 hrs by sulforhodamine B assay relative to control; assay type: functional; how it was run: as §3
SK-MEL-5 = assay: Antiproliferative activity against human SK-MEL-5 cells assessed as cell growth inhibition at 10 uM incubated for 48 hrs by sulforhodamine B assay relative to control; assay type: functional; how it was run: as §3
HL-60 = assay: Antiproliferative activity against human HL-60 cells assessed as cell growth inhibition at 10 uM incubated for 48 hrs by sulforhodamine B assay relative to control; assay type: functional; how it was run: as §1
MDA-MB-468 = assay: Antiproliferative activity against human MDA-MB-468 cells assessed as cell growth inhibition at 10 uM incubated for 48 hrs by sulforhodamine B assay relative to control; assay type: functional; how it was run: as §3
NCI-H522 = assay: Antiproliferative activity against human NCI-H522 cells assessed as cell growth inhibition at 10 uM incubated for 48 hrs by sulforhodamine B assay relative to control; assay type: functional; how it was run: as §3
SNB-19 = assay: Antiproliferative activity against human SNB-19 cells assessed as cell growth inhibition at 10 uM incubated for 48 hrs by sulforhodamine B assay relative to control; assay type: functional; how it was run: as §3
HCC 2998 = assay: Antiproliferative activity against human HCC 2998 cells assessed as cell growth inhibition at 10 uM incubated for 48 hrs by sulforhodamine B assay relative to control; assay type: functional; how it was run: as §1
U-251 = assay: Antiproliferative activity against human U-251 cells assessed as cell growth inhibition at 10 uM incubated for 48 hrs by sulforhodamine B assay relative to control; assay type: functional; how it was run: as §3
UACC-62 = assay: Antiproliferative activity against human UACC-62 cells assessed as cell growth inhibition at 10 uM incubated for 48 hrs by sulforhodamine B assay relative to control; assay type: functional; how it was run: as §3
LOX IMVI = assay: Antiproliferative activity against human LOX IMVI cells assessed as cell growth inhibition at 10 uM incubated for 48 hrs by sulforhodamine B assay relative to control; assay type: functional; how it was run: as §3
CCRF-CEM = assay: Antiproliferative activity against human CCRF-CEM cells assessed as cell growth inhibition at 10 uM incubated for 48 hrs by sulforhodamine B assay relative to control; assay type: functional; how it was run: as §2
SF-539 = assay: Antiproliferative activity against human SF-539 cells assessed as cell growth inhibition at 10 uM incubated for 48 hrs by sulforhodamine B assay relative to control; assay type: functional; how it was run: as §3
SR = assay: Antiproliferative activity against human SR cells assessed as cell growth inhibition at 10 uM incubated for 48 hrs by sulforhodamine B assay relative to control; assay type: functional; how it was run: as §3
NCI-H226 = assay: Antiproliferative activity against human NCI-H226 cells assessed as cell growth inhibition at 10 uM incubated for 48 hrs by sulforhodamine B assay relative to control; assay type: functional; how it was run: as §3
A498 = assay: Antiproliferative activity against human A498 cells assessed as cell growth inhibition at 10 uM incubated for 48 hrs by sulforhodamine B assay relative to control; assay type: functional; how it was run: as §2
MDA-MB-231 = assay: Antiproliferative activity against human MDA-MB-231 cells assessed as cell growth inhibition at 10 uM incubated for 48 hrs by sulforhodamine B assay relative to control; assay type: functional; how it was run: as §3
RPMI-8226 = assay: Antiproliferative activity against human RPMI-8226 cells assessed as cell growth inhibition at 10 uM incubated for 48 hrs by sulforhodamine B assay relative to control; assay type: functional; how it was run: as §3
T47D = assay: Antiproliferative activity against human T47D cells assessed as cell growth inhibition at 10 uM incubated for 48 hrs by sulforhodamine B assay relative to control; assay type: functional; how it was run: as §3
786-0 = assay: Antiproliferative activity against human 786-0 cells assessed as cell growth inhibition at 10 uM incubated for 48 hrs by sulforhodamine B assay relative to control; assay type: functional; how it was run: as §2
HCT-116 = assay: Antiproliferative activity against human HCT-116 cells assessed as cell growth inhibition at 10 uM incubated for 48 hrs by sulforhodamine B assay relative to control; assay type: functional; how it was run: as §1
RXF 393 = assay: Antiproliferative activity against human RXF 393 cells assessed as cell growth inhibition at 10 uM incubated for 48 hrs by sulforhodamine B assay relative to control; assay type: functional; how it was run: as §3
DU-145 = assay: Antiproliferative activity against human DU-145 cells assessed as cell growth inhibition at 10 uM incubated for 48 hrs by sulforhodamine B assay relative to control; assay type: functional; how it was run: as §1
OVCAR-8 = assay: Antiproliferative activity against human OVCAR-8 cells assessed as cell growth inhibition at 10 uM incubated for 48 hrs by sulforhodamine B assay relative to control; assay type: functional; how it was run: as §3
K562 = assay: Antiproliferative activity against human K562 cells assessed as cell growth inhibition at 10 uM incubated for 48 hrs by sulforhodamine B assay relative to control; assay type: functional; how it was run: as §3
MOLT-4 = assay: Antiproliferative activity against human MOLT-4 cells assessed as cell growth inhibition at 10 uM incubated for 48 hrs by sulforhodamine B assay relative to control; assay type: functional; how it was run: as §3
PC-3 = assay: Antiproliferative activity against human PC-3 cells assessed as cell growth inhibition at 10 uM incubated for 48 hrs by sulforhodamine B assay relative to control; assay type: functional; how it was run: as §3
[1] = n-Octanol/phosphate buffer partition coefficient, logP of the compound at pH 7.4 incubated for 85 mins by shake-flask method; assay type: physicochemical
How it was run: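 Octanol–water partition by shake-flask: n-octanol with 0.15 M phosphate buffer pH 7.4 at 10:1 volumes. Buffer-phase absorbance read before mixing, then shaken 50 min and centrifuged at 2500 rpm for 35 min. Buffer absorbance read again; P = (Ai−Af)/Af × Vw/Vo.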

NCI-H23 = assay: Antiproliferative activity against human NCI-H23 cells assessed as cell growth inhibition at 10 uM incubated for 48 hrs by sulforhodamine B assay relative to control; assay type: functional; how it was run: as §3

## c1cn2cc(-c3ccsc3)nc(-c3ccc4ncn(C5CCCCC5)c4c3)c2n1
HCT-15
  inhibition at 10 µM: 1.37%
A549
  inhibition at 10 µM: 3.97%
TK-10
  inhibition at 10 µM: 3.37%
SK-MEL-2
  inhibition at 10 µM: 3.68%
HT-29
  inhibition at 10 µM: 5.68%
HOP-92
  inhibition at 10 µM: 27.8%
ACHN
  inhibition at 10 µM: 5.76%
Hs-578T
  inhibition at 10 µM: 5.56%
IGROV-1
  inhibition at 10 µM: 1.51%
UO-31
  inhibition at 10 µM: 23.1%
KM12
  inhibition at 10 µM: 15.4%
SK-MEL-5
  inhibition at 10 µM: 25%
HL-60
  inhibition at 10 µM: 18.4%
MDA-MB-468
  inhibition at 10 µM: 21.8%
NCI-H522
  inhibition at 10 µM: 10.2%
SNB-19
  inhibition at 10 µM: 0.39%
HCC 2998
  inhibition at 10 µM: 2.18%
U-251
  inhibition at 10 µM: 6.09%
UACC-62
  inhibition at 10 µM: 18.4%
LOX IMVI
  inhibition at 10 µM: 4.9%
CCRF-CEM
  inhibition at 10 µM: 29.2%
SF-539
  inhibition at 10 µM: 6.29%
SR
  inhibition at 10 µM: 14.3%
NCI-H226
  inhibition at 10 µM: 6.34%
A498
  inhibition at 10 µM: 20.1%
MDA-MB-231
  inhibition at 10 µM: 1.35%
RPMI-8226
  inhibition at 10 µM: 37.9%
T47D
  inhibition at 10 µM: 63.7%
786-0
  inhibition at 10 µM: 6.35%
HCT-116
  inhibition at 10 µM: 13.3%
RXF 393
  inhibition at 10 µM: 8.63%
DU-145
  inhibition at 10 µM: 1.36%
OVCAR-8
  inhibition at 10 µM: 12.1%
K562
  inhibition at 10 µM: 22%
MOLT-4
  inhibition at 10 µM: 30%
PC-3
  inhibition at 10 µM: 19.9%
[1]
  logD at 1.417 h: 1.81
NCI-H23
  inhibition at 10 µM: 10%
